The values that follow come from ChEMBL document CHEMBL1136740, “New active series of growth hormone secretagogues” (J Med Chem, 2003).

The subject of one data set is Canis familiaris. The experiment in a line: Concentration in dogs after oral administration at dose of 1 mg/kg after 180 min. It counts as ADME, organism-based, Canis lupus familiaris. The arrangement: dose 1 mg/kg, route oral. As to conditions: dog, in vivo, 3 h. In outline:
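Beagle dogs (4–6, 2–3 years, 11–15 kg, both sexes) dosed 1 mg/kg through an oral-gastric cannula in randomized sequence. Blood drawn from the cephalic vein at −20 min, then at 15–180 min into EDTA tubes. Plasma GH measured by canine GH RIA (sensitivity 0.4 ng/mL). Peak GH and AUC0–180 min by trapezoid method reported as mean ± SEM; sexes pooled.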

For data set [1], the target named is T1, Growth hormone secretagogue receptor type 1 (Homo sapiens, UniProt Q92847). Description: Binding affinity towards human pituitary Growth hormone secretagogue receptor using [125I][Tyr4]-ghrelin as radioligand.
For data set [2], the target named is T1, Growth hormone secretagogue receptor type 1. The experiment in a line: Binding affinity towards cloned human Growth hormone secretagogue receptor type I in LLC PK-1 cells using [125I][His9]-ghrelin as radioligand. It counts as cell-based.
The next data set concerns Rattus norvegicus. Description: Ratio of GH release stimulated by 300 ug/kg of compound to that of GH release stimulated by 300 ug/kg of hexarelin in infant rat (sc injection). It counts as functional. An outline of the steps: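 Male 10-day-old Sprague-Dawley pups, about 25 g, eight per group. Dosed sc at 300 µg/kg, with solvent as DMSO at final 1:300 dilution. Killed by decapitation 15 min later; trunk-blood plasma GH measured by RIA against the NIDDK rat standard, in ng/mL. Response compared with hexarelin at the same dose.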

Data set [3] is described as follows: Stimulating GH secretion in dogs after oral administration at dose of 1 mg/kg.

For orientation: IC50 means the point on the concentration scale where inhibition reaches its midpoint. Low values mean greater potency, high ones weaker potency.

T1 sequence (Q92847 whole entry): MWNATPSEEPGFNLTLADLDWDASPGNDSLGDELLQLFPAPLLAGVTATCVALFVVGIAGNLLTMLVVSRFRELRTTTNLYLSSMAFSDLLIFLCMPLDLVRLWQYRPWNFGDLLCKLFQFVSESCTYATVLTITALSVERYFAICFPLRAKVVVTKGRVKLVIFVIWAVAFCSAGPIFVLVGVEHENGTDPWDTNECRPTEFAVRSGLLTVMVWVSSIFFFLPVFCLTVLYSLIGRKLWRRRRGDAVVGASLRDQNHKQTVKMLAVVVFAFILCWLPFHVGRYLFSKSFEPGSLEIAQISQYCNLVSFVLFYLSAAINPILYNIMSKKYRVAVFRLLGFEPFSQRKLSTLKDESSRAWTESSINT

As for `CC(C)(N)C(=O)N[C@H](Cc1c[nH]c2ccccc12)C(=O)N[C@H](Cc1c[nH]c2ccccc12)NC=O` [MACIMORELIN], the “GH AUC 0-180” value in the data set on Canis familiaris was determined as 675.35 µg·min/L. For the same molecule, the half-maximal inhibitory concentration (IC50) in data set [1] came to 22.9 nM; in data set [2], 123 nM. For the same molecule, in the data set with Rattus norvegicus, the Ratio is 1.31. The GH peak in data set [3] was determined as 5.5 µg/L.
